Compound activity deposited in PubChem BioAssay by several laboratories.
This is a sample that favours compounds with a hit; in the whole collection about 1.4% have one here.
PG9 binder: PG9 antibody binding by small molecule | inhibition, % at 6.7 µM | 0.43% of 360,000 active | TR-FRET gp120-PG9 antibody binding | AID 624416; in the data active = inhibition above about 8.5%
NR2E3 ag-1: activates human NR2E3 receptor; AID 602229; inhibition of corepressor binding, % at 3.98 µM; CHO-S Gal4-NCOR/VP16-NR2E3 two-hybrid, luciferase; 0.35% of 360,000 active; Q9Y5X4;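 active = inhibition above the mean of all tested compounds plus 3 SD, cut at about 70% in these data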;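 also: higher means lower luciferase signal from less NR2E3 corepressor binding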
NR1D1 modulator: modulates human Rev-erb alpha binding to DNA. P20393. Rev-erbα–FITC-DNA binding, fluorescence polarization, 90 min. activity, % at 10 µM. 0.79% of 370,000 active;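 active = activity above about 14%, limit read from the data; passing the limit was not always enough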
Target sequence (P20393 whole entry, looked up): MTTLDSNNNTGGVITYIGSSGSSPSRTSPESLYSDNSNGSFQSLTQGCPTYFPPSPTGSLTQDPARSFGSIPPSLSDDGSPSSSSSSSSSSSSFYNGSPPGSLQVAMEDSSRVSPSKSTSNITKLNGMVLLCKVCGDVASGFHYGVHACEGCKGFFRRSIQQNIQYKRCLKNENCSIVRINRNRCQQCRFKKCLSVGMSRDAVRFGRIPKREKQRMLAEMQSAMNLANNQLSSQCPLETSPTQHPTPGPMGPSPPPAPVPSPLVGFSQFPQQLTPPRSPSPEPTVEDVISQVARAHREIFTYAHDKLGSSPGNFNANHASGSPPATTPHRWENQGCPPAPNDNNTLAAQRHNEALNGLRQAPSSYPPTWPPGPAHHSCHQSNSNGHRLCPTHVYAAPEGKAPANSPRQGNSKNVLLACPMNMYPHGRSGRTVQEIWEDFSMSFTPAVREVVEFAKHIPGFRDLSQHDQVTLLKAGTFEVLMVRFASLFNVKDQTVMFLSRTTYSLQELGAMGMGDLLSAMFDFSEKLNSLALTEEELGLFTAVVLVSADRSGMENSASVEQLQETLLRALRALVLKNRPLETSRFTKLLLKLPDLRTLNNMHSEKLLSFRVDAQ
NR2E3 ag-2: agonists of human nuclear receptor NR2E3. GST-NR2E3/biotin-RetCOR TR-FRET, 1536-well. inhibition of corepressor binding, % at 4.78 µM. 0.12% of 320,000 active. AID 2300. Q9Y5X4;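 active = percent inhibition above the cutoff of mean plus 3 SD of all tested compounds, set per screening campaign, cut at about 20% in these data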
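System: GST-tagged NR2E3 plus biotinylated RetCOR corepressor; Buffer or medium: pH 7.5 Tris-based buffer; Probe or stimulus: RetCOR corepressor, biotinylated, 7 nM; Doses: compound at 4.8 µM, single dose; Schedule: 5 h incubation at 4 °C; Technique: time-resolved FRET; Evaluation: percent inhibition of TR-FRET ratio; Replication: one well per compound, singlicate testing.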
NR1D1 mod conf: Rev-erb alpha (human) modulation, hit confirmation; shares compounds with NR1D1 modulator; Rev-erb alpha FITC-DNA binding, fluorescence polarization, 90 min; activation, % at 25 µM; 61% of 3,000 active; AID 1259319;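 active = activation at or above a set limit, or at least 3 SD above the negative control mean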
RORg DNA counter: RORgamma DNA-binding activity, dose-response counter-screen; shares compounds with NR1D1 modulator; purified RORgamma protein-FITC-DNA binding, fluorescence polarization; IC50, µM; 8% of 910 active; AID 1259320;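 active = Compounds whose fitted half-maximal concentration for disrupting protein-DNA binding is below 10 micromolar; the record names Rev-erb in its text, so the target is in doubt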
Each line names hits and unclear results; the compound was inactive in the other large screens (follow-up assays come after a bar, where shown).

COc1ccc(C#Cc2ccc(C3=CC(=O)CC(C)(C)C3=O)cc2)cc1	NR1D1 modulator 153.0 (no result: NR2E3 ag-2) | NR1D1 mod conf 50.8 | RORg DNA counter inactive
COc1ccc(Nc2nc(C)nc3c2nnn3Cc2ccccc2Cl)c(OC)c1	NR1D1 modulator 21 | NR1D1 mod conf inactive
CC(=O)c1ccc(N2CCN(S(=O)(=O)c3ccc4c(c3)CC(C)N4C(=O)C3CC3)CC2)cc1 (stereo unspecified)	NR1D1 modulator 30.8 | NR1D1 mod conf 24.2
CCc1ccc(-n2c(SCC(=O)Nc3cccc(S(=O)(=O)NC4=NCCCCC4)c3)nc3ccccc3c2=O)cc1	none
COC(=O)c1ccc(C(=O)OC)c(NC2=NS(=O)(=O)c3ccccc32)c1	NR1D1 modulator 21.4 | NR1D1 mod conf inactive
CC(=O)CC[C@H]1CC[C@]2(CCCN(C(=O)c3ccno3)C2)O1	none (no result: PG9 binder, NR2E3 ag-1, NR2E3 ag-2)
CCCC(=O)N=C1SC2CS(=O)(=O)CC2N1c1ccc(-c2nc3ccc(C)cc3s2)cc1 (stereo unspecified)	NR1D1 modulator 38 | NR1D1 mod conf inactive
COc1ccc(Cn2ccc3ccc(-c4ccc5ccn(Cc6ccccc6F)c5c4)cc32)cc1	none (no result: PG9 binder, NR2E3 ag-1, NR2E3 ag-2)
C=CCN(CC#Cc1ccccc1)Cc1ccc(OC)cc1OC	none (no result: PG9 binder, NR2E3 ag-1, NR2E3 ag-2)
CCC[C@H]1[C@@H](NC(=O)c2ccc(Cl)c(C(F)(F)F)c2)CC[C@@]23CCCN2C(=O)CCC[C@@H]13	none (no result: PG9 binder, NR2E3 ag-1, NR2E3 ag-2)
CCN(CC)C(=O)Cn1c(C)c(/C=C/c2cc[n+](C)cc2)c2ccccc21	NR1D1 modulator 158 | NR1D1 mod conf 139 | RORg DNA counter inactive
CC(=O)CSc1nc(N)c(C#N)c(-c2cccs2)c1C#N	none
O=C(CCCn1c(=S)[nH]c2cc3c(cc2c1=O)OCO3)NCCc1ccccc1Cl	NR1D1 modulator 27 | NR1D1 mod conf 22
COc1ccc(C(=O)Nc2nnc(-c3ccc(F)cc3)s2)c(OC)c1	NR1D1 modulator 24.7 (no result: NR2E3 ag-2) | NR1D1 mod conf inactive
COc1ccc(/C=C/C(=O)NC(=S)N2CCN(c3ccccc3OC)CC2)cc1	NR1D1 modulator 48.1 | NR1D1 mod conf 39.5 | RORg DNA counter inactive
CC(C(=O)O)c1ccc2c(c1)CC(=O)c1ccccc1S2 (stereo unspecified)	none (no result: PG9 binder, NR2E3 ag-1, NR2E3 ag-2)
CC(=O)[C@H]1CCC2C3C[C@H](C)C4=CC(=O)CC[C@]4(C)C3[C@@H](O)C[C@@]21C (stereo partly specified)	none (no result: PG9 binder, NR2E3 ag-1, NR2E3 ag-2)
COc1ccc(-c2cc(C(=O)OCC(=O)Nc3cc(C)on3)c3ccccc3n2)cc1OC	NR1D1 modulator 20.6 | NR1D1 mod conf inactive
Cc1ccccc1CN1CCCCC(NC(=O)c2cccc(C(F)(F)F)c2)C1=O (stereo unspecified)	none (no result: PG9 binder, NR2E3 ag-1, NR2E3 ag-2)
COc1ccccc1C(=O)Nc1nnc(S(=O)(=O)N2CCN(c3ccc(F)cc3)CC2)s1	NR1D1 modulator 17.6 | NR1D1 mod conf inactive
COc1ccc2c(c1)c1nc3n(c(=O)c1n2CC(=O)Nc1cc(C)[nH]n1)CCS3	NR1D1 modulator 19 (no result: NR2E3 ag-1) | NR1D1 mod conf inactive
CCOc1cc(-c2nc(-c3ccncc3)no2)cc(OCC)c1OCC	NR1D1 modulator 28.2 | NR1D1 mod conf inactive
N#Cc1c(N)nc(SCC(=O)C23CC4CC(CC(C4)C2)C3)c(C#N)c1-c1ccc(Cl)cc1	NR1D1 modulator 81.1 | NR1D1 mod conf 43.6 | RORg DNA counter inactive
CN1CCCC1CCSc1ncccc1-c1nc2ccccc2[nH]1 (stereo unspecified)	none (no result: PG9 binder, NR2E3 ag-1, NR2E3 ag-2)
CCOC(=O)[C@@]12CCCC3=C1N(CCC3)C(=O)[C@H]2CC(=O)N1CCN(C(=O)C2CC2)CC1	none (no result: PG9 binder, NR2E3 ag-1, NR2E3 ag-2)
Cc1ccc(NC(=O)CSc2ncccn2)cc1F	none
CC(C)n1cc(/C=C/c2cc[n+](C)cc2)c2ccccc21	NR1D1 modulator 209 (no result: NR2E3 ag-2) | NR1D1 mod conf 203 | RORg DNA counter inactive
CN(C)C(CNC(=O)CCc1nc2sc3c(c2c(=O)[nH]1)CCCC3)c1ccccc1 (stereo unspecified)	none
COC(=O)[C@]12C[C@H](CC(=O)N3CCC(c4ccccc4)CC3)C(=O)N(Cc3ccco3)C1=C[C@H](C(C)C)O[C@@H]2C1CC1	none (no result: PG9 binder, NR2E3 ag-1, NR2E3 ag-2)
O=C1C2C3C=CC(C3)C2C(=O)N1c1cccc(-c2nc3ccccc3o2)c1 (stereo unspecified)	NR1D1 modulator 29 | NR1D1 mod conf inactive
CCN(CC)C1=CC2=CC(=C(C#N)C#N)CCC2CC1 (stereo unspecified)	NR1D1 modulator 65.7 | NR1D1 mod conf 24.4
C/C(N)=C(/C#N)C(=O)CSc1nc2ccccc2c(=O)n1Cc1ccc(C)cc1	NR1D1 modulator 69.7 | NR1D1 mod conf 25.4
Cc1ccccc1CN[C@@H]1CC[C@@]23CCCN2C(=O)CCC[C@H]3C1	none (no result: PG9 binder, NR2E3 ag-1, NR2E3 ag-2)
CCn1cc(C(=O)NCCc2ccc(Cl)cc2)c(=O)c2ccc(C)nc21	NR1D1 modulator 29.1 (no result: NR2E3 ag-2) | NR1D1 mod conf inactive
Cc1ccc(C)c(NC(=O)CNS(=O)(=O)c2ccc3[nH]c(=O)oc3c2)c1	none (no result: PG9 binder, NR2E3 ag-1, NR2E3 ag-2)
Cc1cc(C)c2nc(C(F)(F)F)c(C#N)c(N)c2c1	none
CCC(=O)c1ccccc1OCC(=O)Nc1c(C)cccc1C	none
CCOC(=O)C1=CN(CC)CCC1=O	NR1D1 modulator 25 (no result: NR2E3 ag-2) | NR1D1 mod conf inactive
O=[N+]([O-])c1ccc(S(=O)(=O)Nc2nc(-c3ccccc3)cs2)cc1	none
C=CCn1c(SCC(=O)Nc2cc(C)on2)nc2sc(C)c(C)c2c1=O	NR1D1 modulator 54 | NR1D1 mod conf 53 | RORg DNA counter inactive
CCCCNS(=O)(=O)CC1NCc2cc(F)ccc21 (stereo unspecified)	none (no result: PG9 binder, NR2E3 ag-1, NR2E3 ag-2)
CCCCn1c(=O)[nH]c(=O)c2c1nc(-c1ccc(OCCC)c(OCC)c1)n2C	NR1D1 modulator 21 | NR1D1 mod conf inactive
COC(=O)C[C@@H]1CC[C@@H]2[C@H](COc3ccc(NC(=O)c4cccc(OC)c4)cc3C(=O)N2C)O1	none (no result: PG9 binder, NR2E3 ag-1, NR2E3 ag-2)
Cn1nc(C(C)(C)C)cc1NC(=O)C1(C)CCN1C(=O)c1ccccc1CCc1ccccc1 (stereo unspecified)	NR1D1 modulator 19.7 (no result: NR2E3 ag-2) | NR1D1 mod conf inactive
CC(=O)CC[C@@H]1CC[C@]2(CCCN(S(C)(=O)=O)C2)O1	none (no result: PG9 binder, NR2E3 ag-1, NR2E3 ag-2)
Cc1nc(NCC2CCCO2)c2nnn(Cc3ccccc3Cl)c2n1 (stereo unspecified)	none (no result: PG9 binder)
COc1cc(NC(=O)CCc2nnc3ccc(N4CCN(c5cccc(OC)c5)CC4)nn23)cc(OC)c1	NR1D1 modulator 29 | NR1D1 mod conf inactive
Cc1cc2c(cc1CC(=O)c1sccc1S(=O)(=O)Nc1onc(C)c1Cl)OCO2	none (no result: PG9 binder, NR2E3 ag-1, NR2E3 ag-2)
Cc1ccc(OCC(=O)NNC(=O)C2CCN(c3nc(C)cc(C)n3)CC2)cc1	NR1D1 modulator 22.8 | NR1D1 mod conf inactive
Cc1nc(SCC(=O)Nc2ccc(C)c(F)c2)c2oc3ccccc3c2n1	NR1D1 modulator 779 | NR1D1 mod conf 682
CCCCOC(=O)c1ccc(NC(=O)COC(=O)c2ccc3ncsc3c2)cc1	none
